ChEMBL document CHEMBL5030552, “Computational Design of Potent D-Peptide Inhibitors of SARS-CoV-2” (J Med Chem, 2021)

Legend:
[1] = test system: SARS-CoV-2; test: Antiviral activity against SARS-CoV-2 assessed as neutralization viral infection in Vero cells by measuring cytopathic effect incubated for 4 days by crystal violet staining based assay; type: functional, organism-based; conditions: Severe acute respiratory syndrome coronavirus 2, Vero, 96 h
[2] = biological target: Spike glycoprotein (Severe acute respiratory syndrome coronavirus 2, UniProt P0DTC2); test: Binding affinity to SARS-CoV-2 spike protein receptor-binding domain by biolayer interferometry (BLI) assay
In short: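 BLI was run at 25 °C with shaking at 1000 rpm. His-tagged RBD (200 nM) was loaded on Ni-NTA sensors, then peptides were applied at several concentrations, and dissociation was read in baseline wells. Signals were referenced against His-tagged SUMO and RBD-only sensors. Subtracted curves were fitted for ka, kd and Kd.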

[3] = Stability of the compound in proteinase K (unknown origin) in presence of serum assessed as loss of peptide measured after 2.5 hr; type: ADME; conditions: read-out: Drug degradation
[4] = test system: Vero; test: Cytotoxicity against African green monkey Vero cells assessed as viable cells measured by MTS assay; type: cell-based; conditions: chlorocebus sabaeus
In short: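 Vero cells (1.5 × 10⁴/well, 24 h growth) were exposed in the neutralization-assay format without virus. Peptides were twofold-diluted from 100 to 0.1953 μM from DMSO stocks diluted in PBS. Viability was read with MTS.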

Row | Compound | IC50 [1] [nM] | Kd [2] [nM] | metabolised at 2.5 h [3] [%] | Activity [4]
1 | CC[C@@H](C)[C@@H](NC(=O)CNC(=O)[C@@H](CC(C)C)NC(=O)CNC(=O)[C@@H](CCCCN)NC(=O)CNC(=O)[C@@H](CC(=O)O)NC(=O)[C@@H](Cc1ccccc1)NC(=O)[C@H](N)CCCNC(=N)N)C(=O)N[C@H](Cc1ccc(O)cc1)C(=O)N[C@H](CCC(N)=O)C(=O)N[C@H](Cc1ccc(O)cc1)C(=O)N[C@H](CCSC)C(=O)N[C@H](CCC(=O)O)C(=O)N[C@H](CCC(=O)O)C(=O)N[C@@H](C(=O)N[C@H](CCC(=O)O)C(=O)N[C@H](Cc1cnc[nH]1)C(=O)N[C@H](C)C(=O)N[C@H](C)C(=O)N[C@H](CO)C(=O)N[C@H](CCCNC(=N)N)C(=O)N[C@H](Cc1ccccc1)C(=O)N[C@H](C)C(=O)N[C@H](Cc1ccc(O)cc1)C(=O)N[C@H](Cc1ccccc1)C(=O)N[C@H](Cc1ccccc1)C(=O)N[C@H](Cc1ccc(O)cc1)C(=O)N[C@H](CCC(N)=O)C(=O)N[C@H](Cc1cnc[nH]1)C(=O)N[C@H](CC(C)C)C(=O)N[C@H](C)C(=O)O)[C@H](C)CC | 5760 | 29 | 87.5 | Non-Toxic
2 | CC[C@@H](C)[C@@H](N)C(=O)N[C@H](CC(N)=O)C(=O)N[C@H](CCC(N)=O)C(=O)N[C@H](Cc1ccc(O)cc1)C(=O)N[C@H](CCSC)C(=O)N[C@H](CCC(=O)O)C(=O)N[C@H](CCC(=O)O)C(=O)N[C@@H](C(=O)N[C@H](CCC(=O)O)C(=O)N[C@H](Cc1cnc[nH]1)C(=O)N[C@H](C)C(=O)N[C@H](C)C(=O)N[C@H](CO)C(=O)N[C@H](CCCNC(=N)N)C(=O)N[C@H](Cc1ccccc1)C(=O)N[C@H](C)C(=O)N[C@H](Cc1ccc(O)cc1)C(=O)N[C@H](Cc1ccccc1)C(=O)N[C@H](Cc1ccccc1)C(=O)N[C@H](Cc1ccc(O)cc1)C(=O)N[C@H](CCC(N)=O)C(=O)N[C@H](Cc1cnc[nH]1)C(=O)N[C@H](CC(C)C)C(=O)N[C@H](C)C(=O)O)[C@H](C)CC |  | 105 |  | 
3 | CC[C@@H](C)[C@@H](NC(=O)[C@@H](Cc1cnc[nH]1)NC(=O)[C@H](NC(=O)[C@@H](CCC(=O)O)NC(=O)[C@@H](CCC(=O)O)NC(=O)[C@@H](CCSC)NC(=O)[C@@H](CC(C)C)NC(=O)[C@@H](C)NC(=O)[C@@H](Cc1ccc(O)cc1)NC(=O)[C@@H](CC(C)C)NC(=O)[C@@H](C)NC(=O)[C@H](NC(=O)[C@@H](CCC(N)=O)NC(=O)[C@H](N)CC(C)C)[C@H](C)O)[C@H](C)CC)C(=O)N[C@H](C)C(=O)N[C@H](C)C(=O)N[C@H](CC(C)C)C(=O)N[C@H](CCC(=O)O)C(=O)N[C@H](CCCCN)C(=O)N[C@@H](C(=O)N[C@H](Cc1c[nH]c2ccccc12)C(=O)N[C@@H](C(=O)N[C@H](C)C(=O)N[C@H](CC(C)C)C(=O)N[C@H](CCCNC(=N)N)C(=O)N[C@H](Cc1cnc[nH]1)C(=O)N[C@H](CCC(N)=O)C(=O)N[C@H](Cc1ccc(O)cc1)C(=O)N[C@@H](C(=O)O)[C@H](C)O)[C@H](C)O)[C@H](C)O | 6560 | 31 | 82.9 | Non-Toxic
